From the RNAGym collection of RNA variant scans (doi:10.1126/science.aae0568)
Variants at the floor of the assay were thinned out.

B1: tRNA (parent)
chain: GUUCCGUUGGCGUAAUGGUAACGCGUCUCCCUCCUAAGGAGAAGACUGCGGGUUCGAGUCCCGUACGGAACG

Variants of: B1
Test: yeast fitness relative to wild type (ratio to wild type); higher = fitter; tRNA-Arg(CCU), competitive growth, 37 C, YPD
Outline: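 Genotype frequency changes were the basis for Darwinian fitness relative to wild type. The frequencies came from 100-nucleotide paired-end sequencing of gene amplicons from the start population and each end population of pooled yeast strains with tRNA-Arg(CCU) gene variants at the native locus. Competition ran in YPD at 37°C for 24 hours in six replicates, genotypes needed ≥ 100 starting reads, and estimates < 0.5 were set to 0.5.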

Compared with U8A G38C G48A, U8G G10A C11G U19G A40G C55U C60U is higher in yeast fitness: at most 0.5 for the first, 0.511 for the second.

Compared with U8C C27A G52A C62G A69G, U8A G68C is higher in yeast fitness: at most 0.5 for the first, 0.661 for the second.

First: U8C C27U C34G C60A
Second: U8A U32G A37G
The yeast fitness of the first is higher: 0.503 for the first, at most 0.5 for the second.

First: U8G C49G U53C C60A
Second: G9A A20G C30U
The yeast fitness of the first is lower: at most 0.5 for the first, 0.71 for the second.

First: U8C G68A
Second: U8A G17A C62G
The yeast fitness of the first is higher: 0.741 for the first, at most 0.5 for the second.

U8C C22U U32C C46G U53G G68C and U8A U53A cannot be ordered by yeast fitness: at most 0.5 for the first, at most 0.5 for the second.

G9A C29U U59G A65C and G9A C29A G56C cannot be ordered by yeast fitness: at most 0.5 for the first, at most 0.5 for the second.

First: U8G G10C
Second: U8A G25A C29G A37C
The yeast fitness of the first is lower: at most 0.5 for the first, 0.646 for the second.

U8C C30U U47A G67C and U8C G17A C46A A65G cannot be ordered by yeast fitness: at most 0.5 for the first, at most 0.5 for the second.

G9A A42U U59A G67C and U8C G48A C55A G58C cannot be ordered by yeast fitness: at most 0.5 for the first, at most 0.5 for the second.

U8A G23A C30G U59A A70C and U8C C24A U35G G52A U64A cannot be ordered by yeast fitness: at most 0.5 for the first, at most 0.5 for the second.

Going from U8A G18A U32A G58A to U8A C30U, the yeast fitness rises from at most 0.5 to 0.665.

U8G A37U G63C and G9A C11A A14C U16A C31A C62U cannot be ordered by yeast fitness: at most 0.5 for the first, at most 0.5 for the second.

U8C C29G C30U C46U G48A and U8C C24G A57G cannot be ordered by yeast fitness: at most 0.5 for the first, at most 0.5 for the second.

U8C C22G C30G and U8A G18C C24A U32C A70U cannot be ordered by yeast fitness: at most 0.5 for the first, at most 0.5 for the second.

First: G9A A42C C66U
Second: U8G G50C
The yeast fitness of the first is higher: 0.543 for the first, at most 0.5 for the second.

First: U8C A21G U28C
Second: U8C G12C C55U A70C
The yeast fitness of the first is higher: 0.637 for the first, 0.542 for the second.

Going from G9A C31A G41C C55U to U8A G18A G25A C33U G51A G56A, the yeast fitness rises from at most 0.5 to 0.614.

Compared with G9A C24U U32G, U8G U26A C66U G67C is higher in yeast fitness: at most 0.5 for the first, 0.847 for the second.

Going from U8C C49G C62A to G9A A21G C62U G63C A70C, the yeast fitness rises from at most 0.5 to 0.52.

Going from U8C A36U to U8G G41A C60G, the yeast fitness falls from 0.647 to at most 0.5.

First: U8G G23C
Second: U8C U35C
The yeast fitness of the first is lower: at most 0.5 for the first, 0.899 for the second.

G9A C11A U35C G50C and G9A A14G C29G cannot be ordered by yeast fitness: at most 0.5 for the first, at most 0.5 for the second.

U8C A14C C55U C61G C62G and G9A C11A C30G C46U cannot be ordered by yeast fitness: at most 0.5 for the first, at most 0.5 for the second.

Compared with U8C G9A G12A, U8C A15U G25A C34G G58C is lower in yeast fitness: 0.529 for the first, at most 0.5 for the second.

U8G U54G G56C and G9A A15U C31G U53A C55U A57C C60G G67C cannot be ordered by yeast fitness: at most 0.5 for the first, at most 0.5 for the second.

Compared with U8C C27G A42G C60U U64A C66A G68A A69G, U8G G17A A20C C22G C29G C34G A70G is lower in yeast fitness: 0.543 for the first, at most 0.5 for the second.

G9A C34G U47C and U8C C31U A45C U47C cannot be ordered by yeast fitness: at most 0.5 for the first, at most 0.5 for the second.

Going from U8C G9C A21C C24G G38A to U8C A37G, the yeast fitness falls from 0.74 to 0.657.

Going from U8G C24G U47C C61G to G9A A65G C66U, the yeast fitness rises from at most 0.5 to 0.815.

U8C G9A A42G G58U and U8C C55U G58A cannot be ordered by yeast fitness: at most 0.5 for the first, at most 0.5 for the second.

Compared with G9A A43C, G9A A43U is higher in yeast fitness: 1.07 for the first, 1.08 for the second.

Compared with U8C G12C A70C, G9A A14U C29G C34A G63A is lower in yeast fitness: 0.686 for the first, at most 0.5 for the second.

Going from U8G C49G U53C C60A A69U to U8C G41A A65G, the yeast fitness rises from at most 0.5 to 0.63.

First: G9A C30A A65C
Second: U8A U13A G48C
The yeast fitness of the first is higher: 0.664 for the first, 0.516 for the second.

G9A C27G C34U and G9A C31A U47C G67A cannot be ordered by yeast fitness: at most 0.5 for the first, at most 0.5 for the second.

Compared with G9A C27G C31U C46G G51C A70U, U8A C49U A69U is higher in yeast fitness: at most 0.5 for the first, 0.537 for the second.

Going from U8C G63C to U8G A20G A37G A43G A70U, the yeast fitness falls from 0.778 to at most 0.5.

Going from U8C C27G C29A to U8C G9A U13A A15G A37U, the yeast fitness rises from at most 0.5 to 0.549.

First: G9A C11U C31U
Second: G9A A14U A21C
The yeast fitness of the first is higher: 0.704 for the first, 0.577 for the second.

Compared with U8C A15G, U8C A40U A69U is lower in yeast fitness: 0.969 for the first, 0.75 for the second.

First: G9A A57G
Second: U8G G67U
The yeast fitness of the first is higher: 0.933 for the first, 0.583 for the second.

First: U8A C30U G63A
Second: U8A G10A G39A
The yeast fitness of the first is lower: at most 0.5 for the first, 0.626 for the second.

First: U8A G12A A21G
Second: U8G A20G
The yeast fitness of the first is lower: at most 0.5 for the first, 0.544 for the second.

U8G G10C A40C and U8A U19A G50C cannot be ordered by yeast fitness: at most 0.5 for the first, at most 0.5 for the second.

First: U8C A43C C66G
Second: U8A C31U A69C
The yeast fitness of the first is lower: at most 0.5 for the first, 0.557 for the second.

Compared with U8C G50C, U8C C24A C49U is lower in yeast fitness: 0.663 for the first, at most 0.5 for the second.

Going from U8A C55U G68A to U8C U13C C24A A37G, the yeast fitness rises from 0.578 to 0.761.

G9A C11G U13G G23C C34U C55U and U8G C30A G50C C62U G67U cannot be ordered by yeast fitness: at most 0.5 for the first, at most 0.5 for the second.

Compared with G9A A65U, U8C C27G A42G is lower in yeast fitness: 0.93 for the first, at most 0.5 for the second.

Going from U8C C24G G38C U53G to U8G G18C A37G A40G, the yeast fitness falls from 0.635 to 0.546.

Going from U8C G50A A70U to U8C G12C C62U, the yeast fitness falls from 0.736 to 0.587.

First: G9A C55G A69C
Second: U8G A69U
The yeast fitness of the first is higher: 0.611 for the first, 0.575 for the second.

First: U8G U47A
Second: U8A C61A
The yeast fitness of the first is lower: 0.602 for the first, 0.753 for the second.

U8C U26A C27A and U8G A21U G68C cannot be ordered by yeast fitness: at most 0.5 for the first, at most 0.5 for the second.

Going from U8C C11U C22G C55G G63C to G9A C24G C34G, the yeast fitness rises from at most 0.5 to 0.633.

U8G C30U A45G C60A C66U and U8C G9A G12A C60U cannot be ordered by yeast fitness: at most 0.5 for the first, at most 0.5 for the second.

Going from U8C C31G G51A G68C to U8A C34U, the yeast fitness rises from at most 0.5 to 0.508.

First: G9A A40G
Second: G9A A40C
The yeast fitness of the first is higher: 0.918 for the first, 0.881 for the second.

Going from U8A G39C A57G A65G to U8C C31G A42G, the yeast fitness rises from at most 0.5 to 0.624.

U8G G17A C31A C66U and U8C U16A A21C C24G A37U C55U cannot be ordered by yeast fitness: at most 0.5 for the first, at most 0.5 for the second.

Compared with U8A G48C, G9A C46A is higher in yeast fitness: 0.761 for the first, 0.91 for the second.

U8C G9A C22G U32G C49G C55G and U8C A21U C30G G58C cannot be ordered by yeast fitness: at most 0.5 for the first, at most 0.5 for the second.

U8C G17C U26C C34A A45C G48A and U8A C49G A57C cannot be ordered by yeast fitness: at most 0.5 for the first, at most 0.5 for the second.

First: U8G G25A A70C
Second: G9A C11G C22U A40G A42G
The yeast fitness of the first is higher: 0.544 for the first, at most 0.5 for the second.

U8C C29A C34G A36G A40C U47A U64C and G9A C27A A42C C49G G51C A65C cannot be ordered by yeast fitness: at most 0.5 for the first, at most 0.5 for the second.

U8C U19C C55G A70C and U8G U13A C30U G39C cannot be ordered by yeast fitness: at most 0.5 for the first, at most 0.5 for the second.

Compared with U8C A42C, U8C G12A A21C is lower in yeast fitness: 0.857 for the first, at most 0.5 for the second.

U8C U26G C30U A40G and U8G A15C U28A cannot be ordered by yeast fitness: at most 0.5 for the first, at most 0.5 for the second.

Compared with U8A U13A, U8C C22A C33G G39C C46U C66U is lower in yeast fitness: 0.606 for the first, 0.536 for the second.

Going from U8A U35C A42C G67A to U8C U32G G50A A69U, the yeast fitness falls from 0.568 to 0.557.

G9A C11U C49A G67U and U8C G9A C22G U32G G51C U64A C66U A69C cannot be ordered by yeast fitness: at most 0.5 for the first, at most 0.5 for the second.

Compared with G9A A21U, G9A A21G is higher in yeast fitness: 0.693 for the first, 1.05 for the second.

First: U8A G9C G38A A40C U59C
Second: U8A U28A C31G G44A G51C A65G
The yeast fitness of the first is higher: 0.638 for the first, at most 0.5 for the second.

First: G9A A69U
Second: G9A A69G
The yeast fitness of the first is higher: 1.04 for the first, 0.953 for the second.

Compared with U8G C11U G48A A69U, U8G G56A is higher in yeast fitness: at most 0.5 for the first, 0.568 for the second.

Compared with U8G A14G G18A U47A, U8C C55G is higher in yeast fitness: at most 0.5 for the first, 0.671 for the second.

Compared with U8C C55U, G9A C31U C60U A65G is lower in yeast fitness: 0.754 for the first, at most 0.5 for the second.

Going from U8A C31G to U8C C24U A65C, the yeast fitness falls from 0.679 to 0.59.

U8A G12C U47C and U8A G10C C11U C24U A42C U47C G68C cannot be ordered by yeast fitness: at most 0.5 for the first, at most 0.5 for the second.

G9A C24G C34G A45C A65G and G9A C34U G67A cannot be ordered by yeast fitness: at most 0.5 for the first, at most 0.5 for the second.

Going from G9A A21U A36G A40C A69U to U8C C34U, the yeast fitness rises from at most 0.5 to 0.728.

Going from U8C U32C to U8A U13A A20C A21U A42U, the yeast fitness falls from 0.81 to at most 0.5.

Variant U8C U47A has a yeast fitness of 0.937.
